Columns and labels:
[1] = rat, isolated protein, 40 min, 4 µM
[2] = test system: Plasma; experiment: Anticoagulant activity in human citrated plasma assessed as concentration required to double activated partial thromboplastin time after 3 mins by coagulation analyser; type: functional, cell-free; conditions: 0.05 h
[3] = Clearance in Han Wistar rat at 0.5 umol/kg, iv by LC-MS/MS method; type: ADME, organism-based; conditions: in vivo
How it was run: (§1)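 Male Han Wistar rats, cannulated in the carotid artery for sampling and the jugular vein for i.v. dosing, one week before the study (two days before for intraduodenal dosing). Single doses: 0.5 µmol/kg i.v., or 1 µmol/kg by gavage or intraduodenally. Vehicles were 5% mannitol in water or DMA:TEG:water (1:1:1). Plasma sampled up to 24 h and analysed by LC-MS/MS. Non-compartmental analysis; means of n=3, with F from mean AUCinf.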

[4] = species: Rattus norvegicus; experiment: Antithrombotic activity in rat caval vein thrombosis model assessed as prevention of venous thrombosis; type: functional, organism-based
[5] = molecular target: Thrombin & trypsin (Homo sapiens) (UniProt P00734+P07477+P07478+P35030); experiment: Selectivity ratio of Ki for human trypsin 1 to Ki for human alpha-thrombin; type: protein assay
[6] = molecular target: Coagulation factor X (Homo sapiens, UniProt P00742); experiment: Inhibition of human F10a using S-2765 as substrate preincubated for 300 secs followed by substrate addition measured after 40 mins
Sequence of Coagulation factor X (P00742 41-179 limits assumed): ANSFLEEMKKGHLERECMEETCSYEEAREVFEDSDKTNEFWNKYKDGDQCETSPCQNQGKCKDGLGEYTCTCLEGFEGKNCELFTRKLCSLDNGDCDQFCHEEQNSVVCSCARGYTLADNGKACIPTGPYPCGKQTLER
Sequence of Coagulation factor X (P00742 235-488 limits assumed): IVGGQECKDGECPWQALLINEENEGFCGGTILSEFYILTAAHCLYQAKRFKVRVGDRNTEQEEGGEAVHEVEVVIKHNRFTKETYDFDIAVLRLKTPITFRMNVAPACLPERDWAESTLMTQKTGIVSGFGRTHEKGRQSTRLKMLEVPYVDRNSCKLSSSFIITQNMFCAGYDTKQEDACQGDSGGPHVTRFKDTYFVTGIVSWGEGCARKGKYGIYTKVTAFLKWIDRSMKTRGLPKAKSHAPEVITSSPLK
How it was run: (§2)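 Human proteases assayed at one substrate concentration with ten inhibitor concentrations at 37 °C, ≤1.3% DMSO, in an enzyme-specific Tris-HCl pH 7.4 buffer. Enzyme and inhibitor preincubated 300 s, then substrate added; absorbance read at 405 nm after 40 min. IC50 converted to Ki by IC50 = Ki(1+S/KM), using KM measured under assay conditions.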

[7] = molecular target: Coagulation factor IX (Homo sapiens, UniProt P00740); experiment: Inhibition of human F9a using pefachrome F9a as substrate preincubated for 300 secs followed by substrate addition measured after 40 mins
Sequence of Coagulation factor IX (P00740 47-191 limits assumed): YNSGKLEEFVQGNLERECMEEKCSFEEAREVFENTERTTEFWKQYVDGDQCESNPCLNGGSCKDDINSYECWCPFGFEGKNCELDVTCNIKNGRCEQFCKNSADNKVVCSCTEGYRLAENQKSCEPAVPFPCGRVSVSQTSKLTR
Sequence of Coagulation factor IX (P00740 227-461 limits assumed): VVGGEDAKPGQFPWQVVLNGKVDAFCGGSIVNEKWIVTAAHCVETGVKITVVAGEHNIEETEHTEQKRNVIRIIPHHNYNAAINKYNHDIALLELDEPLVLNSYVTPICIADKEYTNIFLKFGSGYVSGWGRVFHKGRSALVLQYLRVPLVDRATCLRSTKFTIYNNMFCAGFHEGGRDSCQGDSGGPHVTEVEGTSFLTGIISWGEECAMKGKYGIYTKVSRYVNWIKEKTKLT

[8] = molecular target: Prothrombin (Homo sapiens, UniProt P00734); experiment: Inhibition of human alpha-thrombin using S-2366 as substrate after 40 mins
[9] = AUCinfinity in Han Wistar rat at 1 umol/kg, po administered via gavage by LC-MS/MS method; type: ADME, organism-based; set-up: dose 1 umol/kg, time infinity, route oral; conditions: in vivo
How it was run: as §1

[10] = molecular target: Cytochrome P450 3A4 (Homo sapiens, UniProt P08684); experiment: Inhibition of human CYP3A4; type: ADME
Sequence of Cytochrome P450 3A4 (P08684 whole entry): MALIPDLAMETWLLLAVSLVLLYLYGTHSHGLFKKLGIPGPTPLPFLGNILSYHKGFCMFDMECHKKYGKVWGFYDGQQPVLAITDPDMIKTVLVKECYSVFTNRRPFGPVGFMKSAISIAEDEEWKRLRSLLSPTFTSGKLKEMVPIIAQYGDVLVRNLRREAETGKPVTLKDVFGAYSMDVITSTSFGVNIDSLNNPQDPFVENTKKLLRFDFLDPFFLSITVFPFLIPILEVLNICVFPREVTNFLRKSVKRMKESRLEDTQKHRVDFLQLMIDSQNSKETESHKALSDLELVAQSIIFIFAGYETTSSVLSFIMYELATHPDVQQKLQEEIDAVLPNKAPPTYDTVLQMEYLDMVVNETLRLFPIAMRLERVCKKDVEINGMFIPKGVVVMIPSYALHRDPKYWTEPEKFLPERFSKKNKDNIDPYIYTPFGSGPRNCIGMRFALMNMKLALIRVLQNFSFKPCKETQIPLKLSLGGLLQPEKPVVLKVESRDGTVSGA

[11] = species: Homo sapiens; experiment: Selectivity ratio of Ki for human F10a to Ki for human alpha-thrombin
[12] = (§3) Drug level in human hepatocytes treated with 25-Chloro-5,18-dimethyl-13,14,17,20,22,23-hexahydro-1H,7H-15,19-methano-8,12-(metheno)-4,6,2,14,15,22-benzodioxatetraazacyclopentacosine-3,7,21,28(2H,16H)-tetrone assessed as esterase-mediated compound formation at 4 uM after 40 mins by ultraperformance liquid chromatographic method; type: ADME, cell-based; conditions: isolated protein
How it was run: (§4)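 Cryopreserved human hepatocytes at 10^6 viable cells/mL, thawed and pre-warmed 10 min at 37 °C. Compound added from CH3CN stock at 4 µM final. Incubated 40 min, then quenched in cold CH3CN, with compound-free incubations as blanks. Metabolites assigned by LC-MS product ion spectra.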

[13] = molecular target: Serine protease 1 (Homo sapiens, UniProt P07477); experiment: Inhibition of human trypsin 1 using S-2222 as substrate preincubated for 300 secs followed by substrate addition measured after 40 mins
Sequence of Serine protease 1 (P07477 whole entry): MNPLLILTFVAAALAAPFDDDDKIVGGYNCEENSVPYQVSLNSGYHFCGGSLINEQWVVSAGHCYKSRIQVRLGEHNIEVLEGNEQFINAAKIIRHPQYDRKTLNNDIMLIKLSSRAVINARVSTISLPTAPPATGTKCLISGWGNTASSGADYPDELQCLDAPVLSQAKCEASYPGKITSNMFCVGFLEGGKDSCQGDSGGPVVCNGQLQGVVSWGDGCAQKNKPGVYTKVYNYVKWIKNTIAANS
How it was run: as §2

[14] = Intrinsic clearance in Sprague-Dawley rat liver microsomes at 1 umol/L after 7 to 30 mins by LC-MS/MS method; type: ADME, Microsome; conditions: read-out: CLH
[15] = AUCinfinity in Han Wistar rat at 0.5 umol/kg, iv by LC-MS/MS method; type: ADME, organism-based; set-up: dose 0.5 umol/kg, time infinity, route intravenous; conditions: in vivo
How it was run: as §1

[16] = Apparent permeability across apical to basolateral side in human Caco2 cells at 10 uM after 45 to 120 mins by ultraperformance LC/MS/MS method; conditions: Caco-2
[17] = Efflux ratio of apparent permeability across basolateral to apical over apical to basolateral side in human Caco2 cells at 10 uM after 45 to 120 mins by ultraperformance LC/MS/MS method; conditions: Caco-2
[18] = Drug level in human liver microsomes treated with treated with 25-Chloro-5,18-dimethyl-13,14,17,20,22,23-hexahydro-1H,7H-15,19-methano-8,12-(metheno)-4,6,2,14,15,22-benzodioxatetraazacyclopentacosine-3,7,21,28(2H,16H)-tetrone in presence of NADPH; type: ADME, Microsome
[19] = species: Homo sapiens; experiment: Selectivity ratio of Ki for human plasmin to Ki for human alpha-thrombin
[20] = species: Homo sapiens; experiment: Selectivity ratio of Ki for human F11a to Ki for human alpha-thrombin
[21] = Volume of distribution at steady state in Han Wistar rat at 0.5 umol/kg, iv by LC-MS/MS method; type: ADME, organism-based; conditions: in vivo, read-out: Vdss
How it was run: as §1

[22] = Inhibition of human tissue factor/F7a using spectrozyme as substrate preincubated for 300 secs followed by substrate addition measured after 40 mins
How it was run: as §2

[23] = Drug level in human hepatocytes treated with 25-Chloro-18-methyl-13,14,17,20,22,23-hexahydro-1H,7H-15,19-methano-8,12-(metheno)-4,6,2,14,15,22-benzodioxatetraazacyclopentacosine-3,7,21,28(1H,16H)-tetrone assessed as esterase-mediated compound formation at 4 uM after 40 mins by ultraperformance liquid chromatographic method; type: ADME, cell-based; conditions: isolated protein
How it was run: as §4

[24] = Apparent terminal half life in Han Wistar rat at 0.5 umol/kg, iv by LC-MS/MS method; type: ADME, organism-based; conditions: in vivo, read-out: betat1/2(app) (converted)
How it was run: as §1

[25] = as §3, with “rat” for “human”; type: ADME, cell-based; conditions: isolated protein
[26] = Drug level in human liver microsomes treated with treated with 25-Chloro-5,18-dimethyl-13,14,17,20,22,23-hexahydro-1H,7H-15,19-methano-8,12-(metheno)-4,6,2,14,15,22-benzodioxatetraazacyclopentacosine-3,7,21,28(2H,16H)-tetrone in absence of NADPH; type: ADME, Microsome
[27] = Drug level in human liver microsomes treated with treated with 25-Chloro-18-methyl-13,14,17,20,22,23-hexahydro-1H,7H-15,19-methano-8,12-(metheno)-4,6,2,14,15,22-benzodioxatetraazacyclopentacosine-3,7,21,28(1H,16H)-tetrone in absence of NADPH; type: ADME, Microsome
[28] = species: Homo sapiens; experiment: Selectivity ratio of Ki for human F9a to Ki for human alpha-thrombin
[29] = physchem; conditions: 1-octanol/phosphate buffer, pH 7.4
[30] = Oral bioavailability in Han Wistar rat at 1 umol/kg administered via gavage by LC-MS/MS method; type: ADME, organism-based; conditions: in vivo
How it was run: as §1

[31] = molecular target: Plasminogen (Homo sapiens, UniProt P00747); experiment: Inhibition of human plasmin using S-2366 as substrate preincubated for 300 secs followed by substrate addition measured after 40 mins
Sequence of Plasminogen (P00747 97-580 limits assumed): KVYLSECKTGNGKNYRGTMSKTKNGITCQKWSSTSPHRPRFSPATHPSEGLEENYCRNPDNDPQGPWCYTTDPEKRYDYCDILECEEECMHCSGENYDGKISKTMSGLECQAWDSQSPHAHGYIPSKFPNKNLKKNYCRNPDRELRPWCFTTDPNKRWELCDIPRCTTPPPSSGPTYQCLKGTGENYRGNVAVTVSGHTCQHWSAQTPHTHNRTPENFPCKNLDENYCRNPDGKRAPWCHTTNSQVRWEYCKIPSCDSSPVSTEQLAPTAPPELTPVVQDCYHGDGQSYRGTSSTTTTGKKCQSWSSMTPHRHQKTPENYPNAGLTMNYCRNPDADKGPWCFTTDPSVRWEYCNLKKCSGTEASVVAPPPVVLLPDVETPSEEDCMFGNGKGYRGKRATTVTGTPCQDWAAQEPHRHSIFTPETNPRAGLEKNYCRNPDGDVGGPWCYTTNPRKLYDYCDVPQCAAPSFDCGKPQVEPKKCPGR
Sequence of Plasminogen (P00747 581-810 limits assumed): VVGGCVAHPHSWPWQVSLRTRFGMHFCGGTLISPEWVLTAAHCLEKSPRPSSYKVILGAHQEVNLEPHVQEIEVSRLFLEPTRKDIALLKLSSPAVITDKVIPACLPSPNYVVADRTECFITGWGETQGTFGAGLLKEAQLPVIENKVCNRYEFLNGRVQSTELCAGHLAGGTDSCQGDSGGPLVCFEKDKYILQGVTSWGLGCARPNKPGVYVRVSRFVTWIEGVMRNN
How it was run: as §2

[32] = Cmax in Han Wistar rat at 1 umol/kg, po administered via gavage by LC-MS/MS method; type: ADME, organism-based; set-up: dose 1 umol/kg, route oral; conditions: in vivo
How it was run: as §1

[33] = species: Homo sapiens; experiment: Selectivity ratio of Ki for human tissue factor/F7a to Ki for human alpha-thrombin
[34] = molecular target: Coagulation factor XI (Homo sapiens, UniProt P03951); experiment: Inhibition of human F11a using S-2366 as substrate preincubated for 300 secs followed by substrate addition measured after 40 mins
Sequence of Coagulation factor XI (P03951 19-387 limits assumed): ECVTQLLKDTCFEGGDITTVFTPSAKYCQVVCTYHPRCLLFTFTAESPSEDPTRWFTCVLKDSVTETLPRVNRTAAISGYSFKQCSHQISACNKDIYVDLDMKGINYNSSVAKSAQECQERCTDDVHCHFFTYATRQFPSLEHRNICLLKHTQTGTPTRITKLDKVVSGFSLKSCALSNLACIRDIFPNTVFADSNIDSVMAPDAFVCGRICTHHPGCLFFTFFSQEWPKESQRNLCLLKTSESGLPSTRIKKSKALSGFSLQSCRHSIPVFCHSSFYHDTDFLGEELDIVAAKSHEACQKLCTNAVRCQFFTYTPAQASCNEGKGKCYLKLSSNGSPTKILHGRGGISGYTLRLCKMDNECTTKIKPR
Sequence of Coagulation factor XI (P03951 388-625 limits assumed): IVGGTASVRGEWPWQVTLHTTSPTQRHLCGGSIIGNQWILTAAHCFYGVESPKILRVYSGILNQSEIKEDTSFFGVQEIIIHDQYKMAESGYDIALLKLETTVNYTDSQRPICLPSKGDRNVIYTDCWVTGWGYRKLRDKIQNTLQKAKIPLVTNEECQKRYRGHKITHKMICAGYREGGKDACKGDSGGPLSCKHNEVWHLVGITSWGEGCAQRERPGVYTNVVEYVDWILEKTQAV
How it was run: as §2

[35] = Apparent terminal half life in Han Wistar rat at 1 umol/kg, po administered via gavage by LC-MS/MS method; type: ADME, organism-based; conditions: in vivo, read-out: betat1/2(app) (converted)
How it was run: as §1

[36] = Drug level in human liver microsomes treated with treated with 25-Chloro-18-methyl-13,14,17,20,22,23-hexahydro-1H,7H-15,19-methano-8,12-(metheno)-4,6,2,14,15,22-benzodioxatetraazacyclopentacosine-3,7,21,28(1H,16H)-tetrone in presence of NADPH; type: ADME, Microsome
[37] = Solubility of the compound in phosphate buffer at pH 7.4 at 25 degC after 24 hrs by ultraperformance LC/MS/MS method

Row | Compound | Drug metabolism [1] | IC50 [2] | IC50 [4] | Ratio Ki [5] | Ki [6] | Ki [7] | Ki [8] | IC50 [10] | Ratio Ki [11] | Ki [13] | microsomal CLint at 1 µM [14] | Ratio Ki [19] | Ratio Ki [20] | Ki [22] | Ratio Ki [28] | Ki [31] | Ratio Ki [33] | Ki [34] | other results
1 | C=O [FORMALDEHYDE] | Metabolite_Detected |  |  |  |  |  |  |  |  |  |  |  |  |  |  |  |  |  | 
2 | CC1=C(CC(=O)NCc2cc(Cl)ccc2CN)C(=O)N(NCc2cccc(C(=O)O)c2)CC1 | Metabolite_Detected | 1.2 µM | 0.097 µM | > 1000 | > 17 µM | > 29 µM | 0.0046 µM | > 50 µM | > 1000 | > 5.4 µM | < 15 µL/min/mg | > 1000 | > 1000 | > 33 µM | > 1000 | > 19 µM | > 1000 | > 19 µM | clearance [3]: 32.4 mL/min/kg; AUC(0-inf) [9]: 0.0025 µM·h; Drug metabolism [12]: Metabolite_Detected; AUC(0-inf) [15]: 0.258 µM·h; Papp A→B at 10 µM [16]: 0.1 ×10⁻⁶ cm/s; efflux ratio at 10 µM [17]: 2.4; Drug metabolism [18]: Metabolite_Detected; Vd [21]: 0.23 L/kg; Drug metabolism [23]: Metabolite_Detected; half-life [24]: 21 min; Drug metabolism [25]: Metabolite_Detected; Drug metabolism [26]: Metabolite_Detected; Drug metabolism [27]: Metabolite_Detected; logD at 3 h [29]: -0.5; bioavailability [30]: 0.5%; Cmax [32]: 4 nM; half-life [35]: 33.6 min; Drug metabolism [36]: Metabolite_Detected; solubility at 24 h [37]: > 100 µM
3 | CC1=C(CC(=O)NCc2cc(Cl)ccc2CN)C(=O)N(NCc2ccccc2)CC1 |  | 0.68 µM | 0.072 µM | > 1000 | > 17 µM | > 29 µM | 0.0005 µM | 13 µM | > 1000 | > 5.4 µM | 150 µL/min/mg | > 1000 | > 1000 | > 33 µM | > 1000 | > 19 µM | > 1000 | > 19 µM | 

Source: ChEMBL document CHEMBL4425130, “Macrocyclic Prodrugs of a Selective Nonpeptidic Direct Thrombin Inhibitor Display High Permeability, Efficient Bioconversion but Low Bioavailability” (J Med Chem, 2016)
